Data on 16 compounds can be found in ChEMBL document CHEMBL2203119, “Synthesis of retinoid enhancers based on 2-aminobenzothiazoles for anti-cancer therapy” (Bioorg Med Chem, 2012).

Data set [1] can be described thus: Anticancer activity against human BE(2)-C cells transfected with full-length human cloned RARbeta2 expressing pMEP4 vector assessed as reduction of cell viability at 5 uM after 96 hrs by Alamar blue assay relative to compound treated pMEP4 empty vector cloned cells. It counts as functional. The procedure, abridged:
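RARβ-pMEP4 and empty-vector BE(2)-C cells attached 24 h in 96-well plates, then exposed to ligand at 5 μM for 96 h. Alamar blue absorbance read at 570 nm. Viability of RARβ-transfected cells expressed relative to empty-vector cells. Mean ± SEM from at least three replicates.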
Background: Alamar Blue is a resazurin reagent that responds to reducing activity.

Data set [2] in a line: Upregulation of RARbeta2 mRNA expression in human BE(2)-C cells transfected with full-length human cloned RARbeta2 expressing pMEP4 vector at 10 uM after 24 hrs by quantitative real time PCR analysis relative to control. It counts as functional, cell-based. The procedure, abridged: (§1)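 RARβ-pMEP4 BE(2)-C cells attached 24 h in duplicate wells of 6-well plates, then exposed 24 h to compound (1 or 10 μM), 13-cis-retinoic acid (10 μM), AC261066 (10 nM) or DMSO (0.05%). Total RNA isolated, RARβ2 mRNA quantified by real-time PCR as fold change versus control.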
In general terms: Real-time PCR tracks product formation cycle by cycle.

A short description of data set [3]: Anticancer activity against human BE(2)-C cells transfected with pMEP4 empty vector assessed as reduction of cell viability at 10 uM after 72 hrs by Alamar blue assay. It counts as functional. The procedure, abridged:
(§2)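 BE(2)-C neuroblastoma cells stably carrying RARβ cDNA in pMEP4 episomal vector, or empty pMEP4, in DMEM with L-glutamine and 10% FCS at 37 °C, 5% CO2. Cells attached 24 h in 96-well plates, then treated 72 h. Alamar blue absorbance at 570 nm, viability expressed as percentage of negative control.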

The nature of data set [4]: Anticancer activity against human BE(2)-C cells transfected with full-length human cloned RARbeta2 expressing pMEP4 vector assessed as reduction of cell viability at 10 uM after 72 hrs by Alamar blue assay. It counts as functional. The procedure, abridged: as §2
A short description of data set [5]: Upregulation of RARbeta2 mRNA expression in human BE(2)-C cells transfected with full-length human cloned RARbeta2 expressing pMEP4 vector at 10 nM after 24 hrs by quantitative real time PCR analysis relative to control. The class given is functional, cell-based. The procedure, abridged:
as §1

Data set [6] is described as follows: Cytotoxicity against human MRC5 cells assessed as reduction of cell viability at 1 uM after 96 hrs by alamar blue assay. Conditions: read-out: INH. It counts as cell-based. An outline of the steps: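 MRC-5 cells attached 24 h in 96-well plates, exposed to compound at 1 μM for 96 h. Viability by Alamar blue absorbance at 570 nm versus DMSO (0.5%) control.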

Data set [7] has as its system SH-SY5Y. The data set can be described thus: Anticancer activity against retinoid-sensitive human SH-SY5Y cells assessed as cell viability at 0.01 to 100 uM after 96 hrs by alamar blue assay. It counts as functional, cell-based. An outline of the steps: (§3)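 Alamar blue (resazurin) viability assay in SH-SY5Y or MDA-MB-231 cells grown in DMEM/L-glutamine/10% FCS, 37 °C, 5% CO2. After 24 h attachment in 6 replicate wells, cells were continuously exposed to serial dilutions for 96 h. Absorbance at 570 nm was read at 0 h and 5 h after reagent addition. Viability is % of matched 0.5% DMSO controls; mean ± SEM, three independent experiments.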

The subject of data set [8] is MDA-MB-231. The data set can be described thus: Anticancer activity against retinoid-resistant human MDA-MB-231 cells assessed as reduction of cell viability at 1 uM after 96 hrs by alamar blue assay. The settings on record: MDA-MB-231, 96 h. The class given is functional. The procedure, abridged:
as §3

A short description of data set [9]: Anticancer activity against human BE(2)-C cells transfected with pMEP4 empty vector assessed as reduction of cell viability at 1 uM after 72 hrs by Alamar blue assay. It counts as functional. An outline of the steps: as §2
Data set [10] has as its system SH-SY5Y. As to the kind of experiment: Anticancer activity against retinoid-sensitive human SH-SY5Y cells assessed as reduction of cell viability at 1 uM after 96 hrs by alamar blue assay. The class given is functional. An outline of the steps: as §3
In data set [11] the test system is SH-SY5Y. As to the kind of experiment: Anticancer activity against retinoid-sensitive human SH-SY5Y cells assessed as reduction of cell viability at 0.1 uM after 96 hrs by alamar blue assay. It counts as functional. The procedure, abridged:
as §3

The nature of data set [12]: Anticancer activity against human BE(2)-C cells transfected with full-length human cloned RARbeta2 expressing pMEP4 vector assessed as reduction of cell viability at 1 uM after 72 hrs by Alamar blue assay. The class given is functional. The procedure, abridged:
as §2

Data set [13] can be described thus: Upregulation of RARbeta2 mRNA expression in human BE(2)-C cells transfected with full-length human cloned RARbeta2 expressing pMEP4 vector at 1 uM after 24 hrs by quantitative real time PCR analysis relative to control. It counts as functional, cell-based. The procedure, abridged: as §1
Data set [14] deals with SH-SY5Y. As to the kind of experiment: Anticancer activity against retinoid-sensitive human SH-SY5Y cells assessed as reduction of cell viability at 10 uM after 96 hrs by alamar blue assay. It counts as functional. The procedure, abridged: as §3
Data set [15] deals with MDA-MB-231. The data set can be described thus: Anticancer activity against retinoid-resistant human MDA-MB-231 cells assessed as reduction of cell viability at 20 uM after 96 hrs by alamar blue assay. It counts as functional. Conditions: MDA-MB-231, 96 h. The procedure, abridged: as §3
Data set [16] relates to SH-SY5Y. The data set can be described thus: Anticancer activity against retinoid-sensitive human SH-SY5Y cells assessed as reduction of cell viability at 20 uM after 96 hrs by alamar blue assay. The class given is functional. An outline of the steps: as §3
Data set [17] is described as follows: Anticancer activity against human BE(2)-C cells transfected with full-length human cloned RARbeta2 expressing pMEP4 vector assessed as reduction of cell viability at 20 uM after 72 hrs by Alamar blue assay. The class given is functional. An outline of the steps: as §2
The nature of data set [18]: Anticancer activity against human BE(2)-C cells transfected with pMEP4 empty vector assessed as reduction of cell viability at 20 uM after 72 hrs by Alamar blue assay. It counts as functional. An outline of the steps:
as §2

Calls of active or inactive are those of the source. The calls are words filed in the database; no cut-off is given here.

With `Cn1cnnc1SCc1nnc(-c2ccc(Br)s2)o1`, the inhibition at 5 µM in data set [1] was 20%. Same read-out and setting: to `O=C(CCSc1ccccc1)Nc1ccc(-c2cn3ccsc3n2)cc1` belongs 20%. Take `O=C(CCc1c[nH]c2ccccc12)Nc1nc2ccccc2s1`: in data set [2], the fold change (FC) was determined as 1.5. Further, the Activity in [3] is 38%; in data set [4], 53%.

`CCCCOCCOc1nc(-c2ccc(C(=O)O)c(F)c2)sc1C` registered a fold change (FC) in [5] of 2.7. Take `Cc1cccc2sc(NC(=O)CNC(=O)Cc3ccccc3)nc12`: the inhibition at 5 µM in [1] came out at 20%. For the compound `CC1=C(/C=C/C(C)=C/C=C/C(C)=C\C(=O)O)C(C)(C)CCC1` [ISOTRETINOIN], the fold change (FC) in data set [2] turned out to be 9.3. The cytotoxicity at 96 h, 1 µM in data set [6] came to 10%. Turning to `O=C(Nc1nc2ccccc2s1)C(=O)c1c[nH]c2ccccc12`, in [7], the outcome was inactive. Turning to `O=C(Cc1c[nH]c2ccccc12)Nc1nc2ccccc2s1`, the inhibition at 1 µM is 58% in [8], 38% in [9], 55% in data set [10] and 50% in [12]. For the same compound, the cytotoxicity at 96 h, 1 µM in data set [6] worked out at 20%. For the same compound, the inhibition at 0.1 µM in [11] came out at 12%. The same compound registered a fold change (FC) in data set [13] of 2.1.

With `CC1(C)Cc2cccc(OCc3nnc(-c4ccccc4)o3)c2O1`, in data set [1], the inhibition at 5 µM was 20%. Same read-out and setting: the figure for `Cc1nnc(SCc2nnc(-c3cccs3)o2)n1-c1ccccc1` is 20%; for `Cc1nn(CC(C)C)c2sc(C(=O)Nc3nc4ccccc4[nH]3)cc12` it is 20%. For the compound `N[C@@H](Cc1ccccc1)C(=O)NCC(=O)Nc1nc2ccccc2s1`, the inhibition at 10 µM in data set [14] came out at 13%. The inhibition at 20 µM in data set [15] and in [16] was 50% throughout.

With `Cc1ccc(NC(=O)c2cc3c(C)nn(CC(C)C)c3s2)c(O)c1`, the inhibition at 5 µM in data set [1] worked out at 20%. `O=C(Cc1c[nH]c2ccccc12)Nc1nc2ccc(Cl)cc2s1`: the figures for the inhibition at 20 µM in [17] and in data set [18] were 48% and 43%, respectively. On the same counts, the results for `CCOc1ccc2nc(NC(=O)Cc3c[nH]c4ccccc34)sc2c1` are 39% and 29%.

Turning to `Cc1cc(C(=O)CSc2nnnn2C2CC2)c(C)n1C1CC1`, in [1], the inhibition at 5 µM turned out to be 20%.

For orientation: inhibition means the percentage by which the read-out fell short of the control.
